According to PMC4186684 (Molecular Pharmaceutics, 2014):
Converted amounts (≈) assume the structure as drawn.

How the values were obtained:
[1] = test system: SK-OV-3 cells; assay: Confocal laser scanning microscopy of cellular uptake; type: cell-based, human; conditions: 10 μM, 1 h at 37 °C, Opti-MEM I, 488 nm excitation
In short: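 SK-OV-3 cells were seeded on coverslips in complete EMEM at 1 × 10⁵ cells/well and held at 50% confluency. Medium was replaced with fluorescein-labeled test peptide in Opti-MEM I reduced serum medium for 1 h at 37 °C. Cells were washed three times with PBS containing Ca/Mg and mounted. Imaging used 488 nm argon laser excitation and a 505–530 nm band-pass filter. FAM served as the comparison.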

[2] = test system: MRSA (ATCC 43300); assay: MIC used as basis of the time-kill studies; type: cell-based; conditions: Staphylococcus aureus, ATCC43300|MRSA
[3] = test system: methicillin-resistant S. aureus (MRSA, ATCC 43300); assay: MIC by broth microdilution; type: cell-based; conditions: Staphylococcus aureus, ATCC43300|MRSA
In short: (§1)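 Cultures were grown overnight in tryptic soy broth at 37 °C, shaken at 175 rpm, then diluted from 1 × 10⁸ to 1 × 10⁵ CFU/mL. Peptides were 5 mM stocks in water, or in 50 mM NH₄HCO₃ for poorly soluble ones. Test compound was mixed 1:39 (v/v) with the suspension, serially 2-fold diluted and incubated statically overnight at 37 °C. MIC was the lowest concentration with no visible growth, in triplicate. Controls were tetracycline (MRSA) and tobramycin (P. aeruginosa).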

[4] = test system: E. coli (ATCC 35218); assay: MIC used as basis of the time-kill studies; type: cell-based; conditions: Escherichia coli, ATCC35218
[5] = test system: P. aeruginosa (PAO1); assay: MIC by broth microdilution; type: cell-based; conditions: Pseudomonas aeruginosa
In short: as §1

5(6)-Carboxyfluorescein [FAM]
intracellular fluorescence / localisation (CLSM) [1]: no significant fluorescence

CN(C)[C@@H]1C(O)=C(C(N)=O)C(=O)[C@@]2(O)C(O)=C3C(=O)c4c(O)cccc4[C@@](C)(O)[C@H]3C[C@@H]12 [tetracycline]
MIC [2]: 0.5 µg/mL (≈ 1.13 µM) | MIC [3]: 0.156 µg/mL (≈ 0.351 µM) | MIC [4]: 2 µg/mL (≈ 4.5 µM)

NC[C@H]1O[C@H](O[C@H]2[C@H](O)[C@@H](O[C@H]3O[C@H](CO)[C@@H](O)[C@H](N)[C@H]3O)[C@H](N)C[C@@H]2N)[C@H](N)C[C@@H]1O [tobramycin]
MIC [5]: 0.731 µg/mL (≈ 1.56 µM)
